Source: ChEMBL document CHEMBL4130483, “Leishmanicidal and cytotoxic activity of hederagenin-bistriazolyl derivatives” (Eur J Med Chem, 2017)

What was measured:
Leishmania infantum [1] = experiment: Antiparasitic activity against Leishmania infantum; assay type: functional, organism-based
A-375 = experiment: Cytotoxicity against human A375 cells assessed as reduction in cell viability incubated fro 96 hrs by SRB assay; assay type: functional, cell-based; settings: A-375, 96 h
Method in brief: (§1)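 Sulforhodamine B photometric assay after 96 h treatment. Monolayers were grown in RPMI 1640 with L-glutamine, 10% heat-inactivated FBS and penicillin/streptomycin at 37 °C in humidified 5% CO2. Cut-off was 30 μM, or 60 μM for the parent. EC50 was averaged from at least three independent experiments, each in four replicates. Betulinic acid was the positive standard.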

A2780 = experiment: Cytotoxicity against human A2780 cells assessed as reduction in cell viability incubated fro 96 hrs by SRB assay; assay type: functional, cell-based; settings: A2780, 96 h; method in brief: as §1
FaDu = experiment: Cytotoxicity against human FADU cells assessed as reduction in cell viability incubated fro 96 hrs by SRB assay; assay type: functional, cell-based
Leishmania infantum [2] = experiment: Antileishmanial activity against Leishmania infantum MHOM/BR/70/BH46 intracellular amastigotes infected in canine DH82 cells assessed as as inhibition of cell growth at 1000 uM incubated for 48 hrs by ELISA method; assay type: functional; settings: MHOM/BR/70/BH46, DH82, 48 h, read-out: GI
HT-29 = experiment: Cytotoxicity against human HT-29 cells assessed as reduction in cell viability incubated fro 96 hrs by SRB assay; assay type: functional, cell-based; settings: HT-29, 96 h; method in brief: as §1
SW-1736 = experiment: Cytotoxicity against human SW1736 cells assessed as reduction in cell viability incubated fro 96 hrs by SRB assay; assay type: functional, cell-based; settings: SW-1736, 96 h; method in brief: as §1
Leishmania infantum [3] = experiment: Antileishmanial activity against Leishmania infantum MHOM/BR/70/BH46 intracellular amastigotes infected in canine DH82 cells assessed as as inhibition of cell growth incubated for 48 hrs by ELISA method; assay type: functional, organism-based; settings: MHOM/BR/70/BH46, DH82, 48 h
Method in brief: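 L. infantum BH46 intracellular amastigotes. Phase II testing at 0.1, 1.0, 10 and 100 μM. IC50 is the concentration inhibiting in vitro growth by 50%, taken from dose-response curves (log concentration vs inhibition) run in four replicates. Potassium antimonyl tartrate trihydrate served as positive control.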

[4] = Selectivity index, ratio of CC50 for human HepG2 cells to IC50 for antileishmanial activity against Leishmania infantum MHOM/BR/70/BH46 intracellular amastigotes infected in canine DH82 cells; assay type: toxicity, cell-based; settings: read-out: Ratio CC50/IC50
Method in brief: (§2)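 SI = CC50 in BGM or HepG2 cells (MTT) divided by the intracellular amastigote IC50.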

[5] = Selectivity index, ratio of CC50 for African green monkey BGM cells to IC50 for antileishmanial activity against Leishmania infantum MHOM/BR/70/BH46 intracellular amastigotes infected in canine DH82 cells; assay type: toxicity, cell-based; settings: read-out: Ratio CC50/IC50; method in brief: as §2
[6] = Cytotoxicity in dog DH82 cells assessed as reduction in cell viability incubated for 48 hrs by MTT assay; assay type: cell-based, Canis lupus familiaris
Method in brief: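 DH82 canine macrophage viability was monitored microscopically and by MTT colorimetric assay. CC50 is the concentration cytotoxic to 50% of DH82 cells. Potassium antimonyl tartrate trihydrate was the positive control.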

[7] = Cytotoxicity in African green monkey BGM cells assessed as reduction in cell viability incubated for 48 hrs by MTT assay; assay type: cell-based; settings: chlorocebus aethiops
Method in brief: (§3)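 MTT colorimetric assay with microscopic monitoring. CC50 is the concentration cytotoxic to 50% of BGM or HepG2 cells. Potassium antimonyl tartrate trihydrate was the positive control.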

[8] = Cytotoxicity in human HepG2 cells assessed as reduction in cell viability incubated for 48 hrs by MTT assay; assay type: cell-based; method in brief: as §3
[9] = Selectivity index, ratio of CC50 for dog DH82 cells to IC50 for antileishmanial activity against Leishmania infantum MHOM/BR/70/BH46 intracellular amastigotes infected in canine DH82 cells; assay type: toxicity, cell-based; settings: read-out: Ratio CC50/IC50
Method in brief: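 SI = CC50 in DH82 macrophages (MTT) divided by IC50 against intracellular L. infantum BH46 amastigotes.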

| SMILES | IC50 (Leishmania infantum [1]) [µM] | EC50 (A-375) [µM] | EC50 (A2780) [µM] | EC50 (FaDu) [µM] | inhibition of growth at 1000 µM (Leishmania infantum [2]) [%] | EC50 (HT-29) [µM] | EC50 (SW-1736) [µM] | IC50 (Leishmania infantum [3]) [µM] | selectivity ratio [4] | selectivity ratio [5] | CC50 at 48 h [6] [µM] | CC50 at 48 h [7] [µM] | CC50 at 48 h [8] [µM] | selectivity ratio [9] |
| --- | --- | --- | --- | --- | --- | --- | --- | --- | --- | --- | --- | --- | --- | --- |
| CC1(C)CC[C@]2(C(=O)NCc3cn(Cc4ccccc4[N+](=O)[O-])nn3)CC[C@]3(C)C(=CC[C@@H]4[C@@]5(C)CC[C@H](O)[C@@](C)(CO)[C@@H]5CC[C@]43C)[C@@H]2C1 | 2 to 6 | – | – | – | – | – | – | – | – | – | – | – | – | – |
| CC1(C)CC[C@]2(C(=O)OCc3cn(Cc4cccc(Br)c4)nn3)CC[C@]3(C)C(=CC[C@@H]4[C@@]5(C)CC[C@H](O)[C@@](C)(COCc6cn(Cc7cccc(Br)c7)nn6)[C@@H]5CC[C@]43C)[C@@H]2C1 | – | > 30 | > 30 | > 30 | 7.8 | > 30 | > 30 | – | – | – | – | – | – | – |
| CC1(C)CC[C@]2(C(=O)OCc3cn(Cc4ccccc4Cl)nn3)CC[C@]3(C)C(=CC[C@@H]4[C@@]5(C)CC[C@H](O)[C@@](C)(COCc6cn(Cc7ccccc7Cl)nn6)[C@@H]5CC[C@]43C)[C@@H]2C1 | – | > 30 | > 30 | > 30 | 4.1 | 27 | > 30 | – | – | – | – | – | – | – |
| CC1(C)CC[C@]2(C(=O)OCc3cn(Cc4ccccc4[N+](=O)[O-])nn3)CC[C@]3(C)C(=CC[C@@H]4[C@@]5(C)CC[C@H](O)[C@@](C)(COCc6cn(Cc7ccccc7[N+](=O)[O-])nn6)[C@@H]5CC[C@]43C)[C@@H]2C1 | – | > 30 | > 30 | > 30 | 35 | > 30 | > 30 | – | – | – | – | – | – | – |
| C#CCOC[C@@]1(C)[C@@H]2CC[C@]3(C)[C@H](CC=C4[C@@H]5CC(C)(C)CC[C@]5(C(=O)OCC#C)CC[C@]43C)[C@@]2(C)CC[C@@H]1O | – | – | – | – | 77.2 | – | – | 28.8 | 3.7 | 3.5 | 259 | 99 | 104 | 9 |
| CC1(C)CC[C@]2(C(=O)OCc3cn(Cc4cccc(Cl)c4)nn3)CC[C@]3(C)C(=CC[C@@H]4[C@@]5(C)CC[C@H](O)[C@@](C)(COCc6cn(Cc7cccc(Cl)c7)nn6)[C@@H]5CC[C@]43C)[C@@H]2C1 | – | > 30 | > 30 | > 30 | 41.8 | > 30 | > 30 | – | – | – | – | – | – | – |
| Cc1ccc(Cn2cc(COC[C@@]3(C)[C@@H]4CC[C@]5(C)[C@H](CC=C6[C@@H]7CC(C)(C)CC[C@]7(C(=O)OCc7cn(Cc8ccc(C)cc8)nn7)CC[C@]65C)[C@@]4(C)CC[C@@H]3O)nn2)cc1 | – | 26.1 | 29.1 | > 30 | 0 | 21.7 | > 30 | – | – | – | – | – | – | – |
| Cc1cccc(Cn2cc(COC[C@@]3(C)[C@@H]4CC[C@]5(C)[C@H](CC=C6[C@@H]7CC(C)(C)CC[C@]7(C(=O)OCc7cn(Cc8cccc(C)c8)nn7)CC[C@]65C)[C@@]4(C)CC[C@@H]3O)nn2)c1 | – | > 30 | > 30 | > 30 | 31.3 | > 30 | > 30 | – | – | – | – | – | – | – |
| CC1(C)CC[C@]2(C(=O)OCc3cn(Cc4ccc(Br)cc4)nn3)CC[C@]3(C)C(=CC[C@@H]4[C@@]5(C)CC[C@H](O)[C@@](C)(COCc6cn(Cc7ccc(Br)cc7)nn6)[C@@H]5CC[C@]43C)[C@@H]2C1 | – | > 30 | > 30 | > 30 | 9.8 | > 30 | > 30 | – | – | – | – | – | – | – |
| CC1(C)CC[C@]2(C(=O)OCc3cn(Cc4cccc([N+](=O)[O-])c4)nn3)CC[C@]3(C)C(=CC[C@@H]4[C@@]5(C)CC[C@H](O)[C@@](C)(COCc6cn(Cc7cccc([N+](=O)[O-])c7)nn6)[C@@H]5CC[C@]43C)[C@@H]2C1 | – | > 30 | > 30 | > 30 | 21.4 | > 30 | > 30 | – | – | – | – | – | – | – |
| CC1(C)CC[C@]2(C(=O)OCc3cn(Cc4ccccc4Br)nn3)CC[C@]3(C)C(=CC[C@@H]4[C@@]5(C)CC[C@H](O)[C@@](C)(COCc6cn(Cc7ccccc7Br)nn6)[C@@H]5CC[C@]43C)[C@@H]2C1 | – | > 30 | > 30 | > 30 | 53.4 | > 30 | > 30 | – | – | – | – | – | – | – |
| CC1(C)CC[C@]2(C(=O)OCc3cn(Cc4ccccc4[N+](=O)[O-])nn3)CC[C@]3(C)C(=CC[C@@H]4[C@@]5(C)CC[C@H](O)[C@@](C)(CO)[C@@H]5CC[C@]43C)[C@@H]2C1 | 32 to 34 | – | – | – | – | – | – | – | – | – | – | – | – | – |
| CC1(C)CC[C@]2(C(=O)OCc3cn(CC(=O)c4ccccc4)nn3)CC[C@]3(C)C(=CC[C@@H]4[C@@]5(C)CC[C@H](O)[C@@](C)(COCc6cn(CC(=O)c7ccccc7)nn6)[C@@H]5CC[C@]43C)[C@@H]2C1 | – | > 30 | > 30 | > 30 | 0 | > 30 | > 30 | – | – | – | – | – | – | – |
| C=C(C)[C@@H]1CC[C@]2(C(=O)O)CC[C@]3(C)[C@H](CC[C@@H]4[C@@]5(C)CC[C@H](O)C(C)(C)[C@@H]5CC[C@]43C)[C@@H]12 [BETULINIC ACID] | – | 12 | – | 13.4 | – | – | 16.4 | – | – | – | – | – | – | – |
| CC1(C)CC[C@]2(C(=O)OCc3cn(CC(=O)c4ccc5ccccc5c4)nn3)CC[C@]3(C)C(=CC[C@@H]4[C@@]5(C)CC[C@H](O)[C@@](C)(COCc6cn(CC(=O)c7ccc8ccccc8c7)nn6)[C@@H]5CC[C@]43C)[C@@H]2C1 | – | > 30 | > 30 | > 30 | 71.5 | > 30 | > 30 | – | – | – | – | – | – | – |
| CC1(C)CC[C@]2(C(=O)O)CC[C@]3(C)C(=CC[C@@H]4[C@@]5(C)CC[C@H](O)[C@@](C)(CO)[C@@H]5CC[C@]43C)[C@@H]2C1 [HEDERAGENIN] | 61.6 | > 60 | > 60 | > 60 | 55.5 | > 60 | > 60 | – | > 16.2 | 0.9 | > 1000 | 57 | > 1000 | > 10 |
| CC1(C)CC[C@]2(C(=O)OCc3cn(Cc4ccc(F)cc4F)nn3)CC[C@]3(C)C(=CC[C@@H]4[C@@]5(C)CC[C@H](O)[C@@](C)(CO)[C@@H]5CC[C@]43C)[C@@H]2C1 | 11 | – | – | – | – | – | – | – | – | – | – | – | – | – |
| CC1(C)CC[C@]2(C(=O)OCc3cn(Cc4ccc(Cl)cc4)nn3)CC[C@]3(C)C(=CC[C@@H]4[C@@]5(C)CC[C@H](O)[C@@](C)(COCc6cn(Cc7ccc(Cl)cc7)nn6)[C@@H]5CC[C@]43C)[C@@H]2C1 | – | > 30 | > 30 | > 30 | 1.6 | > 30 | > 30 | – | – | – | – | – | – | – |
| CC1(C)CC[C@]2(C(=O)NCc3cn(Cc4ccc(Cl)cc4)nn3)CC[C@]3(C)C(=CC[C@@H]4[C@@]5(C)CC[C@H](O)[C@@](C)(CO)[C@@H]5CC[C@]43C)[C@@H]2C1 | 2 to 6 | – | – | – | – | – | – | – | – | – | – | – | – | – |
| CC1(C)CC[C@]2(C(=O)OCc3cn(Cc4ccccc4)nn3)CC[C@]3(C)C(=CC[C@@H]4[C@@]5(C)CC[C@H](O)[C@@](C)(COCc6cn(Cc7ccccc7)nn6)[C@@H]5CC[C@]43C)[C@@H]2C1 | – | > 30 | > 30 | > 30 | 17.7 | > 30 | > 30 | – | – | – | – | – | – | – |
| CC1(C)CC[C@]2(C(=O)OCc3cn(Cc4ccc(F)cc4F)nn3)CC[C@]3(C)C(=CC[C@@H]4[C@@]5(C)CC[C@H](O)[C@@](C)(COCc6cn(Cc7ccc(F)cc7F)nn6)[C@@H]5CC[C@]43C)[C@@H]2C1 | – | > 30 | > 30 | > 30 | 52.4 | > 30 | > 30 | 155 | 0.7 | 0.6 | 140 | 99.7 | 105 | 0.9 |
